SMILES strings stand for the structures. Activity calls are given as the source filed them. The calls are words filed in the database; no cut-off is given here.

The assay concerns Plasmodium yoelii nigeriensis. As to the kind of experiment: Antimalarial activity in multidrug-resistant Plasmodium yoelii nigeriensis infected Swiss mouse assessed as disease cure at 96 mg/kg, po two devided dose daily for 4 days by 28 day survival assay. It counts as functional. A digest of the protocol:
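Swiss mice of either sex (20 2 g) inoculated ip with 1 × 10⁶ MDR P. yoelii nigeriensis (chloroquine-, mefloquine-, halofantrine-resistant) parasites on day 0. Five mice per dose. Oral dosing in groundnut oil (0.1 mL per dose) from day 0 to 3, as two divided doses daily. Thin blood smears on day 4, then twice weekly to day 28. Mice without patent infection by day 28 scored cured; % protection = fraction of mice cured. β-arteether as positive control.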
On to `C=C(c1ccc(Br)cc1)[C@@H]1CO[C@@]2(CC[C@@]3(C)[C@H](CC[C@@H]4[C@@H]3CC[C@]3(C)[C@@H](O)CC[C@@H]43)C2)OO1` (relative stereo; form 1), for which the result was inactive. For `C=C(c1ccc(Br)cc1)[C@@H]1CO[C@@]2(CC[C@@]3(C)[C@H](CC[C@@H]4[C@@H]3CC[C@]3(C)[C@@H]([C@H](C)C(C)=O)CC[C@@H]43)C2)OO1` (relative stereo; form 1) the value was “inactive”; for `C=C(c1ccc(Br)cc1)[C@@H]1CO[C@@]2(CC[C@@]3(C)[C@H](CC[C@@H]4[C@@H]3CC[C@]3(C)[C@@H]([C@H](C)CCC(=O)OC)CC[C@@H]43)C2)OO1` (relative stereo; form 1), “inactive”. Under `C=C(c1ccc(Cl)cc1)[C@@H]1CO[C@@]2(CC[C@@]3(C)[C@H](CC[C@@H]4[C@@H]3CC[C@]3(C)[C@@H](C(C)=O)CC[C@@H]43)C2)OO1` (relative stereo; form 1) stands “inactive”. Take `C=C(c1ccc(Cl)cc1)[C@@H]1CO[C@@]2(CC[C@@]3(C)[C@H](CC[C@@H]4[C@@H]3CC[C@]3(C)[C@@H]([C@H](C)C(C)=O)CC[C@@H]43)C2)OO1` (relative stereo; form 1): the result was inactive. For `C=C(c1ccc(Cl)cc1)[C@@H]1CO[C@@]2(CC[C@@]3(C)[C@H](CC[C@@H]4[C@@H]3CC[C@]3(C)[C@@H]([C@H](C)CCC(=O)OC)CC[C@@H]43)C2)OO1` (relative stereo; form 1) the value was “inactive”; for `C=C(c1ccc(F)cc1)[C@@H]1CO[C@@]2(CC[C@@]3(C)[C@H](CC[C@@H]4[C@@H]3CC[C@]3(C)[C@@H](O)CC[C@@H]43)C2)OO1` (relative stereo; form 1), “inactive”; for `C=C(c1ccc(F)cc1)[C@@H]1CO[C@@]2(CC[C@@]3(C)[C@H](CC[C@@H]4[C@@H]3CC[C@]3(C)[C@@H]([C@H](C)C(C)=O)CC[C@@H]43)C2)OO1` (relative stereo; form 1), “inactive”. For `C=C(c1ccc(F)cc1)[C@@H]1CO[C@@]2(CC[C@@]3(C)[C@H](CC[C@@H]4[C@@H]3CC[C@]3(C)[C@@H]([C@H](C)CCC(=O)OC)CC[C@@H]43)C2)OO1` (relative stereo; form 1), the result was inactive. On to `C=C(c1ccccc1)[C@@H]1CO[C@@]2(CC[C@@]3(C)[C@H](CC[C@@H]4[C@@H]3CC[C@]3(C)[C@@H](C(C)=O)CC[C@@H]43)C2)OO1` (relative stereo; form 1), for which the outcome was inactive. With `C=C(c1ccccc1)[C@@H]1CO[C@@]2(CC[C@@]3(C)[C@H](CC[C@@H]4[C@@H]3CC[C@]3(C)[C@@H](O)CC[C@@H]43)C2)OO1` (relative stereo; form 1), the result was inactive. For `C=C(c1ccccc1)[C@@H]1CO[C@@]2(CC[C@@]3(C)[C@H](CC[C@@H]4[C@@H]3CC[C@]3(C)[C@@H]([C@H](C)C(C)=O)CC[C@@H]43)C2)OO1` (relative stereo; form 1) the value was “inactive”; for `C=C(c1ccccc1)[C@@H]1CO[C@@]2(CC[C@@]3(C)[C@H](CC[C@@H]4[C@@H]3CC[C@]3(C)[C@@H]([C@H](C)CCC(=O)OC)CC[C@@H]43)C2)OO1` (relative stereo; form 1), “inactive”. With `C=C(c1ccc(Br)cc1)[C@@H]1CO[C@@]2(CC[C@@]3(C)[C@H](CC[C@@H]4[C@@H]3CC[C@]3(C)[C@@H](C(C)=O)CC[C@@H]43)C2)OO1` (relative stereo; form 2), the result was inactive.

As to `C=C(c1ccc(Br)cc1)[C@@H]1CO[C@@]2(CC[C@@]3(C)[C@H](CC[C@@H]4[C@@H]3CC[C@]3(C)[C@@H]([C@H](C)C(C)=O)CC[C@@H]43)C2)OO1` (relative stereo; form 2), the outcome was inactive. Under `C=C(c1ccc(Cl)cc1)[C@@H]1CO[C@@]2(CC[C@@]3(C)[C@H](CC[C@@H]4[C@@H]3CC[C@]3(C)[C@@H]([C@H](C)C(C)=O)CC[C@@H]43)C2)OO1` (relative stereo; form 2) stands “inactive”.
